In ChEMBL document CHEMBL1133515, “Hydrolytic stability versus ring size in lactams: implications for the development of lactam antibiotics and other serine protease inhibitors” (J Med Chem, 2000):

Experiments:
Type in all cases: ADME
[1] = Compound was evaluated for the second order hydrolysis rate constant
How it was run: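 Amides were reacted with NaOD in D2O under second-order conditions. Concentrations of amide and hydroxide were tracked over reaction time. k2 was taken from the gradient of a plot of the log of the lactam/hydroxide concentration ratio against time, using the second-order rate law with the starting amide and NaOD concentrations.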

[2] = Compound was evaluated for rate of hydrolysis expressed in hours at a pH of 12.; conditions: pH 12
How it was run: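 Deuterated phosphate buffer at pH 12 was made from 1 M K2DPO4 in D2O, with pH adjusted using 10 M KOD. Lactams were dissolved in it at 0.10 and 0.50 M. Hydrolysis was followed over time, and a rate constant per hour was derived.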

[3] = Compound was evaluated for rate of hydrolysis expressed in hours at a pH of 7.5; conditions: pH 7.5
How it was run: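 Pseudo-first-order hydrolysis was run in 0.33 M phosphate buffer at pH 7.5 in D2O, made by mixing Na2DPO4 and KD2PO4 solutions. The pH was checked potentiometrically. The rate constant was expressed per hour.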

| SMILES | k2 [1] | k [2] | k [3] |
| --- | --- | --- | --- |
| O=C1CCCCCCCN1 | 2.72e-07 M⁻¹ s⁻¹ |  |  |
| O=C1CCCCCCN1 | 1.36e-07 M⁻¹ s⁻¹ |  |  |
| O=C1CCCCCN1 [CAPROLACTAM] | 3.21e-06 M⁻¹ s⁻¹ |  |  |
| O=C1CCCN1 [2-PYRROLIDONE] | 5.59 M⁻¹ s⁻¹ |  |  |
| CNC(C)=O | 3.32e-06 M⁻¹ s⁻¹ |  |  |

Second part, the compound after the results:

| k2 [1] | k [2] | k [3] | SMILES |
| --- | --- | --- | --- |
| 0.000237 M⁻¹ s⁻¹ | 0.00103 h⁻¹ |  | O=C1CCN1 |
|  | 2.3 h⁻¹ | 0.00337 h⁻¹ | CC1(C)S[C@@H]2[C@H](NC(=O)Cc3ccccc3)C(=O)N2[C@H]1C(=O)[O-].[K+] [PENICILLIN G POTASSIUM] |
| 0.000121 M⁻¹ s⁻¹ | 0.000648 h⁻¹ |  | O=C1CCCCN1 |
